Results: ChEMBL document CHEMBL4052607 (J Med Chem, 2017)
Activity calls are given as the source filed them. No cut-off for these calls is given here.

Tests used:
D(2) dopamine receptor [1] = biological target: T1, D(2) dopamine receptor (Homo sapiens, UniProt P14416); experiment: Agonist activity at D2 long receptor (unknown origin) expressed in CHOK1 cells assessed as beta-arrestin recruitment up to 30 uM after 90 mins by DiscoveRx PathHunter assay; assay type: cell-based
In short: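 Agonist mode in CHO-K1 cells expressing D2R long isoform fused to a β-galactosidase fragment, with β-arrestin-2 carrying the complementary fragment. Compound in PBS plus 0.2 μM sodium metabisulfite was preincubated 90 min at 37°C. PathHunter reagent was then added for 30 min at RT and luminescence read. RLU were normalized to the response at maximal dopamine.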

D(2) dopamine receptor [2] = biological target: T1, D(2) dopamine receptor; experiment: Displacement of [3H]N-methylspiperone from human D2L receptor expressed in HEK293 cell membranes after 1 hr by liquid scintillation counting analysis
In short: (§1)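 Membranes from HEK293 cells stably expressing hD2R (long) or hD3R, 10 μg protein per tube, were incubated with 0.4 nM [3H]N-methylspiperone in EBSS with 0.2 mM sodium metabisulfite. Compound was tested over 13 half-log steps, 10 μM to 10 pM, in triplicate for 1 h at RT. Nonspecific binding was set with 10 μM (+)-butaclamol. Bound ligand was collected on PEI-soaked GF/B filters and counted by scintillation. Ki came from Cheng-Prusoff, at least 3 experiments.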

D(3) dopamine receptor [3] = biological target: T2, D(3) dopamine receptor (Homo sapiens, UniProt P35462); experiment: Displacement of [3H]N-methylspiperone from human D3 receptor expressed in HEK293 cell membranes after 1 hr by liquid scintillation counting analysis
Homo sapiens = species on record: Homo sapiens; experiment: Selectivity ratio of Ki for human D2 receptor to Ki for human D3 receptor; in short: as §1
D(2) dopamine receptor [4] = biological target: T1, D(2) dopamine receptor; experiment: Antagonist activity at D2 long receptor (unknown origin) expressed in CHOK1 cells assessed as inhibition of dopamine induced beta-arrestin recruitment after 90 mins by DiscoveRx PathHunter assay; assay type: cell-based
D(3) dopamine receptor [5] = biological target: T2, D(3) dopamine receptor

T2 sequence (P35462 whole entry): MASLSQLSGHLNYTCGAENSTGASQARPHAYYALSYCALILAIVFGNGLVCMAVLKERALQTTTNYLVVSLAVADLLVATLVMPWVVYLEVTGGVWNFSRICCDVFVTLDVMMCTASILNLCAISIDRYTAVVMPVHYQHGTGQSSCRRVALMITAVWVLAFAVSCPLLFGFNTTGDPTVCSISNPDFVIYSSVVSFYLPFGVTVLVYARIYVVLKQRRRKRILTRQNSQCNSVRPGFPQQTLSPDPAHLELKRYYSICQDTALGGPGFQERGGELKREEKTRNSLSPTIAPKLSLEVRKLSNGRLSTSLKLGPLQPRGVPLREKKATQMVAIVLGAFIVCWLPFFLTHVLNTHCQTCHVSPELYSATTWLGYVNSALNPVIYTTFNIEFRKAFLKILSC
T1 sequence (P14416 whole entry, the tested form may be a part, canonical isoform): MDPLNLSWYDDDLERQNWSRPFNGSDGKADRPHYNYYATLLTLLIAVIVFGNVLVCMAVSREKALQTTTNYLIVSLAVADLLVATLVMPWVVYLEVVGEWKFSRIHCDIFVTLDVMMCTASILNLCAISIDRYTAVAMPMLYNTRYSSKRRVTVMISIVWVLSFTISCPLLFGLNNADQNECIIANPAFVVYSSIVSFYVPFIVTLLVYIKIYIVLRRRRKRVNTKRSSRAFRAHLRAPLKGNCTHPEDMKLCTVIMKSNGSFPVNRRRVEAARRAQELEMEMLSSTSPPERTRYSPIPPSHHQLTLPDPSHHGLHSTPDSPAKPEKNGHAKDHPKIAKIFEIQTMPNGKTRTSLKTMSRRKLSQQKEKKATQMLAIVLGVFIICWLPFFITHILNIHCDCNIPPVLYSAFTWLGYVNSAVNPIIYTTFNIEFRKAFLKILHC

| SMILES | Activity (D(2) dopamine receptor [1]) | Ki (D(2) dopamine receptor [2]) [µM] | Ki (D(3) dopamine receptor [3]) [µM] | Ratio Ki (Homo sapiens) | Kb (D(2) dopamine receptor [4]) [µM] | pKb (D(2) dopamine receptor [4]) | pKb (D(3) dopamine receptor [5]) |
| --- | --- | --- | --- | --- | --- | --- | --- |
| N#Cc1ccc2c(c1)CCN(CC[C@H]1CC[C@H](NC(=O)c3ccnc4ccccc34)CC1)C2 | inactive |  |  |  |  |  |  |
| N#Cc1cccc(N2CCNCC2)c1 | inactive | 4.89 | 0.581 | 8.4 | 2.09 | 5.68 | 5.42 |
| N#Cc1ccc2c(c1)CNCC2 | inactive | 11.4 | 1.52 | 7.5 | 4.27 | 5.37 | 5.49 |
